# PvdQ acylase – blocks Pseudomonas aeruginosa PvdQ acylase activity. purified PvdQ acylase, fluorescence plate reader. inhibition, % at 10 µM. 340,000 compounds, 0.063% hits. AID 488965; in the data active means inhibition above about 30%, passing the limit was not always enough
# UPR XBP1 act – activators of adaptive arm of unfolded protein response (XBP1). 330,000 compounds, 0.33% hits. activation, % at 20 µM. CHO-XBP1 luciferase reporter, IRE1-XBP1 UPR activation, luminescence; percent of tunicamycin response, DMSO as zero. AID 463104;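 active means versus positive control, 20 µM dose yields 30% or more activation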
#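 incubation = overnight seeding at 37 °C, 6 h compound treatment at 37 °C | assay system = CHO-XBP1 cells stably carrying IRE1-XBP1-driven luciferase reporter | input = 1000 cells per well | detection = luciferase luminescence | dosing = single point, 20 µM final compound, 1% DMSO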
# CHOP UPR activ – apoptotic UPR (CHOP) activation; CHO-CHOP luciferase reporter, luminescence; percent of tunicamycin response over DMSO baseline; activation, % at 10 µM; 330,000 compounds, 0.34% hits;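 active means at 10 µM dose, activation of 40% or more, normalized to positive control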
#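 System: CHO CHOP reporter cells. Amount: 500 cells per well. Buffer or medium: F12 medium, 10% FBS. Compound dosing: one dose, 10 µM in 0.5% DMSO. Incubation: 6 h compound exposure at 37 °C after overnight seeding. Technique: Steady-Glo luciferase luminescence. Benchmarks: tunicamycin and DMSO controls.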
# CHOP inhibitor – CHOP inhibition in unfolded protein response. inhibition, % at 10 µM. CHO-K1 CHOP-promoter luciferase, tunicamycin-induced, 15-18 h. 220,000 compounds, 3.8% hits;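 active means compounds that reduced the stress-induced luciferase reporter signal by more than about 70% of percent inhibition, limit read from the data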
# UPR CHOP confirm – apoptotic UPR (CHOP) activation, confirmed; shares compounds with CHOP UPR activ; CHO-CHOP cells, CHOP-luciferase reporter luminescence; percent of tunicamycin response, DMSO as zero; activation, % at 10 µM; 1,000 compounds, 64% hits; AID 463112; in the data active means activation above about 33%
# UPR XBP1 confirm – adaptive UPR (XBP1) activation, confirmed; shares compounds with UPR XBP1 act; CHO-XBP1 IRE1-XBP1 luciferase reporter, luminescence; 1,000 compounds, 63% hits; activation, % at 20 µM;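 active means reporter signal at least 30% of the positive control's activation in two or more of four replicate wells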
# A number is an active result; 0 = inactive; - = not tested or not shown. The entries come from a sample that favours hits as a whole.
SMILES,PvdQ acylase,UPR XBP1 act,CHOP UPR activ,CHOP inhibitor,UPR CHOP confirm,UPR XBP1 confirm
COc1ccc(C2c3ccc4ccccc4c3Oc3ncn(CCCN(C)C)c(=N)c32)cc1 (centres undefined),0,54.9,75.7,-,36.5,60.4
O=C(O)CSCC(=O)Nc1cc(C(F)(F)F)ccc1Cl,0,0,0,0,-,-
COc1cccc2sc(N3CCN(c4nc5ccccc5s4)CC3)nc12,0,94,88,80,42,86
COc1ccc(-c2cc(-c3ccccc3)c(C#N)c(S(C)(=O)=O)n2)cc1,0,44.9,102.9,0,118.8,98.7
COc1ccc(OC)c(/C=N/NC(=O)c2ccc(Cn3cc([N+](=O)[O-])cn3)o2)c1,0,-,-,0,-,-
c1ccc(CN2C3=NCCCN3c3ccccc32)cc1,0,0,0,0,-,-
CCOC(=O)C(=CNc1nc(-c2ccccc2)c(C(=O)Nc2ccc(-c3ccccc3)cc2)s1)C(=O)OCC,0,209.2,73.0,-,43.4,133.1
Cc1cccc(NC(=O)c2cc3c(=O)n4ccccc4nc3n(CC(C)C)c2=N)c1,0,99,0,0,-,0
O=C(CC12CC3CC(CC(C3)C1)C2)NCC(c1ccc(F)cc1)N1CCOCC1 (centres undefined),0,0,0,0,-,-
CCCCn1c(=O)[nH]c(=O)c2c1nc(-c1ccc(-c3ccccc3)cc1)n2C,0,0,0,-,-,-
Nc1ccccc1C(=O)NCC1(c2ccccc2)CCCC1,0,0,0,-,-,-
O=C(/C(=N/N=C/c1ccc(O)c(O)c1)c1ccccc1)c1ccccc1,0,41,86,0,63,30
CCCCCn1c(CN2CCN(C)CC2)nc2c1c(=O)n(C)c(=O)n2C,0,0,0,0,-,-
CCc1nnc(NC(=O)CSc2nc(-c3ccccc3)cc(-c3ccc(OC)cc3)c2C#N)s1,0,58.2,93.1,0,104.7,0
O=C(CN1C(=O)S/C(=C\c2ccc(Cl)cc2)C1=O)NC1C=CS(=O)(=O)C1 (centres undefined),0,0,0,-,-,-
CCN(CC)c1ccc(C(=O)OCC(=O)Nc2cc3oc4ccccc4c3cc2OC)cc1,0,177.9,55.2,0,0,120.8
COCc1ccc(O)c2ncccc12,0,37,43,82,73,-
CCCN1Cc2cccc(C(=O)Nc3ccc(-c4nc5ccccc5[nH]4)cc3)c2C1=O,0,38,42,75,41,0
Oc1ccc(-c2nccc(-c3cccs3)n2)cc1,0,0,0,0,-,-
O=C(Oc1ccc2c(c1)OCO2)c1cc2c(s1)CCC2,0,37,0,-,-,0
CN(C)c1ccc(NC(=O)C(=O)C2C(=O)Nc3ccccc32)cc1 (centres undefined),0,0,0,0,-,-
CC(=O)c1cccc(NC(=O)C(CC(C)C)NC(=O)C2CCCCC2)c1 (centres undefined),0,0,0,0,-,-
Cc1cc(C(=O)Nc2cnc3ccccc3c2)ccc1[N+](=O)[O-],0,0,0,0,-,-
Cc1ccc(S(=O)(=O)Nc2cccc3ncccc23)s1,0,0,219.5,-,0,-
O=C1C2C3C=CC(C3)C2C(=O)N1c1cccc(-c2nc3ccccc3o2)c1 (centres undefined),0,0,0,0,-,-
SMILES,PvdQ acylase,UPR XBP1 act,CHOP UPR activ,CHOP inhibitor,UPR CHOP confirm,UPR XBP1 confirm
Cn1c(=O)c2c(SCC(=O)Nc3ccccc3F)nc(-c3ccccc3F)nc2n(C)c1=O,0,355,55,-,101,73
Cc1ccccc1S(=O)(=O)Cc1ccc(C(=O)NCc2ccc(F)cc2)o1,0,0,0,0,-,-
Cc1c(N2C(=O)/C(=C\c3ccccc3O)SC2=S)c(=O)n(-c2ccccc2)n1C,0,0,0,0,-,-
CCCCCCCCCCn1c2c(c(=N)c3c1CCC3)CCC2,0,47,77,104,70,44
CCCCN=C1SC(C(=O)Nc2sc3c(c2C(=O)OC)CCC3)C(N)=C1C(=O)N1CCOCC1 (centres undefined),0,166.4,108.6,-,0,0
O=S(=O)(c1ccc(Cl)cc1)N1CCCC1c1nc2ccccc2s1 (centres undefined),0,0,0,0,-,-
OCCNc1nc(Nc2ccc(Br)cc2)nc2ccccc12,-,41,76,0,60,46
ClCc1nnc(-c2cc3c(s2)CCCC3)o1,0,-,-,0,-,-
COc1cccc(C2(CSc3nnc(-c4cc(OC)c(OC)c(OC)c4)o3)OCCO2)c1,0,0,0,0,-,-
COc1ccc(-n2ncc3c(=O)n(CC(=O)NC(C)C)cnc32)cc1,0,0,0,-,-,-
O=C(Nc1ccc(C(=O)N2CCOCC2)cc1)C1CC1,0,-,-,-,-,-
O=c1oc2ccccc2c2c1C(c1ccc(Cl)cc1)Nc1ccc3ccccc3c1-2 (centres undefined),0,0,0,0,-,-
COc1cc(/C=N/Nc2nc(Nc3ccccc3)nc(-n3nc(C)cc3C)n2)cc(OC)c1OC,0,72,0,0,-,90
CN(Cc1cccnc1)C(=O)c1cc(S(=O)(=O)Nc2ccccc2F)ccc1Cl,0,0,0,-,-,-
CCOc1ccc2ccccc2c1/C=N/NC(=O)CNC(=O)C(c1ccccc1)c1ccccc1,0,0,0,0,-,-
COc1cccc(C(=O)NCCC(=O)NCc2cc(=O)n(C)c(=O)n2C)c1,0,0,0,-,-,-
Cc1cccc(-n2ncc3c(NCc4cccnc4)ncnc32)c1,0,0,0,0,-,-
CCOc1ccc(-n2c(C)cc(C(=O)CCl)c2C)cc1,0,70.0,243.8,0,620.7,201.7
NNC(=O)c1ccc(COc2ccc3c(c2)CCC3)o1,0,0,0,0,-,-
Cc1ccc(-c2nc(N)sc2C)cc1,0,0,0,0,-,-
COc1cc(S(=O)(=O)N2CCC(c3nc4ccccc4s3)CC2)ccc1S(=O)(=O)N1CC(C)CC(C)C1 (centres undefined),0,0,209.2,0,0,-
CSc1ccc(CN(C)C(=O)COc2ccc(C(=O)c3ccccc3)cc2)cc1,0,0,0,-,-,-
C=CCn1nc([N+](=O)[O-])nc1Sc1cccc2cccnc12,0,0,168.0,88.3,230.4,-
COc1ccc(Nc2ccc3c(c2)=NC2(CCCCC2)[N+]=3[O-])cc1,0,0,44.8,0,0,-
COc1ccc(C(=O)Cn2c(C(=O)/C=C/c3ccccc3)nc3ccccc32)cc1,0,0,314.1,0,347.7,-
SMILES,PvdQ acylase,UPR XBP1 act,CHOP UPR activ,CHOP inhibitor,UPR CHOP confirm,UPR XBP1 confirm
COC(=O)c1ccccc1CON1C(=O)C(C)(C)N(OCc2ccccc2C(=O)OC)C(=O)C1(C)C,0,0,0,0,-,-
CN(C)CC(CCC(CN(C)C)C(O)(c1ccccc1)c1ccccc1)C(O)(c1ccccc1)c1ccccc1 (centres undefined),-,35,77,-,84,43
N#C/C(=C\c1ccc(OCc2ccccc2)cc1)C(=O)Nc1nc2c(s1)CCN(Cc1ccccc1)C2,0,42,91,0,145,132
CN(C)S(=O)(=O)c1ccc(N2CCCC2)c(C(=O)Nc2nc3ccccc3s2)c1,0,76,125,0,0,91
Oc1c(CN2CCc3ccccc3C2)cc(Cl)c2cccnc12,0,0,86.4,-,325.5,-
CCCC(=O)Nc1cccc(-c2nc3ccccc3o2)c1,0,0,0,0,-,-

# From PubChem BioAssay
